TPT1 inhibitor = C. albicans TPT1 enzyme inhibition | recombinant caTPT1, FP RNA substrate dephosphorylation | inhibition, % at 5 µM | 300,000 tested, 0.81% active | AID 1962;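 active = inhibition above the mean of all tested compounds plus 3 SD, set per screening campaign, cut at about 24% in these data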;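 also: plate controls were DMSO alone for no effect and ferristatin control at 100 nM for full effect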
Rpn11 block = Rpn11 (human) deubiquitinase inhibition; O00487; calls only at 20 µM; 360,000 tested, 0.59% active; human 26S proteasome, Ub4-pepOG fluorescence polarization; 20S core pre-blocked with epoxomicin;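 active = inhibition at 20 µM, scaled to each plate's controls, above about 33%, limit read from the data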
HNF4A DNA FP = change in binding of human HNF4 alpha to DNA; P41235; 360,000 tested, 0.3% active; AID 1224865; HNF4a-FITC DNA binding, fluorescence polarization, 1 h; activity change, % at 10 µM; in the data active = activity change above about 30%, passing the limit was not always enough
PKA-R2B act = activates the human PKA-R2B holoenzyme complex; P22694+P31323; PKA-R2B holoenzyme dissociation, Cy5-IP20 fluorescence polarization; R2B truncated from residue 108, S112A mutant; 0% DMSO only, 100% 113 µM cGMP; activation, % at 11.4 µM; 340,000 tested, 0.079% active; AID 504700;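 active = activation above a cutoff set at the mean over all compounds plus 3 SD, cut at about 18% in these data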;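 also: higher means more holoenzyme dissociation and a rise in polarization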
PKA-R1A activ = PKA-R1A complex activation. P00514+P68181. PKA-R1A dissociation, Cy5-IP20 fluorescence polarization; scaled: DMSO 0%, 113 µM cGMP 100%. activation, % at 11.4 µM. 340,000 tested, 0.083% active;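 active = percent activation above the mean of all tested compounds plus 3 SD, cut at about 19% in these data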;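 also: higher means more PKAc released from R1A so a rise in polarization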
CSN deneddyl inh = inhibitors of human CSN-mediated cullin deneddylation; Q92905; Purified CSN, SCF-Nedd8-OG deneddylation, fluorescence polarization; inhibition, % at 12.5 µM; 360,000 tested, 0.38% active; AID 651999;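 active = pattern-corrected inhibition above about 35%, with an unprinted fluorescence ratio check between 0.5 and 1.5, limit read from the data, passing the limit was not always enough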;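 also: 0% = enzyme with substrate and 100% = substrate without enzyme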
Target sequence (Q92905 whole entry, looked up, one chain of several): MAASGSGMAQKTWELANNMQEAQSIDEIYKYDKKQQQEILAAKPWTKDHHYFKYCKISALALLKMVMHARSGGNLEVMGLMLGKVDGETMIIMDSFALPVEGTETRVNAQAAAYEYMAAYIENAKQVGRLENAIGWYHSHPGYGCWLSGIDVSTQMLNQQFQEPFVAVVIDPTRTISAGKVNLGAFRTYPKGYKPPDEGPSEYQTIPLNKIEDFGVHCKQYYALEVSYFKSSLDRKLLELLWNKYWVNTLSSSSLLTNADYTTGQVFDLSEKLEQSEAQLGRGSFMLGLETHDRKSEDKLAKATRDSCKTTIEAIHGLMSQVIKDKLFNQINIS
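assay system = purified human Csn5 enzyme expressed in HEK293T cells | amount = 0.24 nM enzyme | buffer or medium = Tris/NaCl/DTT buffer, pH 7.5 | reagent = 10 nM SCFSkp2-Nedd8OG | compound = one concentration, 12.5 µM, 0.25% DMSO | times = 90 min reaction at room temperature | signal = FP | read-out basis = % inhibition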
caTPT1 confirm = confirmation of Candida albicans TPT1 inhibitors. recombinant caTPT1, fluorescence polarization, RNase T1 coupled. 2,400 tested, 74% active. shares compounds with TPT1 inhibitor. inhibition, % at 5 µM;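 active = inhibition above the primary screen limit, the mean inhibition of all tested compounds plus 3 SD, cut at about 25% in these data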
RNase T1 counter = counter-screen for TPT1 inhibitors: inhibitors of Aspergillus oryzae RNase T1; shares compounds with TPT1 inhibitor; RNase T1 cleavage, fluorescence polarization, 1536-well; inhibition, % at 5 µM; 2,400 tested, 83% active;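 active = inhibition above the solvent-only control well mean plus 3 SD, limit set per screening run, cut at about 23% in these data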;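 also: plate controls were DMSO wells with enzyme for no effect and wells without RNase T1 for full effect; inhibitors block cleavage so intact labeled substrate keeps polarization high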
Target sequence (P00651 whole entry, looked up): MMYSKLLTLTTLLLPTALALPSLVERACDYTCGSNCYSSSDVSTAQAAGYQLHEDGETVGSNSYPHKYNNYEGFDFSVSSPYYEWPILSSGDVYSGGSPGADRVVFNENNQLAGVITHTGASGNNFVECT
Rpn11 confirm = confirmation of human proteasome Rpn11 inhibitors; shares compounds with Rpn11 block; purified human 26S proteasome, Ub4-pepOG fluorescence polarization; proteasome pretreated with epoxomicin; inhibition, % at 20 µM; 1,900 tested, 29% active
MMP-2 counter-1 = counter-screen for RPN11 inhibitors: inhibition of human MMP-2; shares compounds with Rpn11 block; recombinant MMP-2, FRET peptide cleavage fluorescence; inhibition, % at 20 µM; 1,900 tested, 4% active;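 also: human MMP-2 activated beforehand with APMA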
Thrombin inh = blocks bovine thrombin, flagging nonselective RPN11 hits. shares compounds with Rpn11 block. bovine thrombin cleavage of Ub4-pepOG, fluorescence polarization. inhibition, % at 20 µM. 1,900 tested, 13% active. AID 602333;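 active = mean inhibition at least 40% at 20 µM, or signal 3 deviations below plate average, so some actives read negative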;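 also: plate controls were thrombin with DMSO for no effect and buffer wells lacking thrombin for full effect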
CSN5 deneddyl = validation of inhibitors of human CSN-mediated cullin deneddylation; shares compounds with CSN deneddyl inh; Csn5 deneddylation of SCF-Nedd8OG, fluorescence polarization, 90 min; inhibition, % at 16.6 µM; 540 tested, 62% active; AID 720654; in the data active = inhibition above about 50%;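 also: 0% = DMSO with enzyme and 100% = no enzyme wells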
MMP-2 counter-2 = blocks human MMP-2 in a CSN deneddylation counter-screen. shares compounds with CSN deneddyl inh. AID 720655. recombinant MMP-2, FRET substrate fluorescence, 60 min. inhibition, % at 16.6 µM. 540 tested, 33% active;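 active = corrected plate-normalized z-score of 5 or more, or -5 or less, or inhibition of 15% or more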;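 also: plate controls were DMSO wells with enzyme for no effect and buffer wells lacking MMP-2 for full effect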
Thrombin cntr = thrombin (bovine) inhibition, counter-screen for CSN hits | bovine thrombin cleavage of Ub4-pepOG, fluorescence polarization | 540 tested, 49% active | shares compounds with CSN deneddyl inh | inhibition, % at 16.6 µM;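 active = inhibition at or above a set limit, with a fluorescence interference ratio between 0.5 and a set maximum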
Numbers without * were called inactive. The list is not random: actives were taken first. Their share in the collection is about 1.6%. Rule as the data show it, unless noted: active = inhibition above about 40%; inactive = the rest.

For Cc1ccc2nc(/C(C#N)=C\c3ccc([N+](=O)[O-])o3)[nH]c2c1 the results were TPT1 inhibitor 55*, Rpn11 block active, HNF4A DNA FP 103, PKA-R2B act 2, PKA-R1A activ -4, CSN deneddyl inh 52*, caTPT1 confirm 47*, RNase T1 counter 59*, Rpn11 confirm 12, MMP-2 counter-1 -18, Thrombin inh 19, CSN5 deneddyl 30, MMP-2 counter-2 18* and Thrombin cntr 44*.
CCCCCCCCCCOC(=O)Cn1c(COc2ccccc2)[n+](C)c2ccccc21 was read as TPT1 inhibitor -5, Rpn11 block inactive, HNF4A DNA FP 7, PKA-R2B act 3, PKA-R1A activ -8 and CSN deneddyl inh 2.
CN(C)c1ccc(/C=C2\CCC/C(=C\c3ccccc3)C2=O)cc1 was read as TPT1 inhibitor 104*, HNF4A DNA FP 106, PKA-R2B act -4, PKA-R1A activ 5, CSN deneddyl inh 73*, caTPT1 confirm 111*, RNase T1 counter 109*, CSN5 deneddyl 91*, MMP-2 counter-2 -9 and Thrombin cntr 36*.
Screening N#C/C(=C\c1ccc(N2CCOCC2)o1)C(=O)NC1CCCCC1 returned TPT1 inhibitor 163*, HNF4A DNA FP 166, PKA-R2B act 3, PKA-R1A activ -8, CSN deneddyl inh 77*, caTPT1 confirm 177*, RNase T1 counter 169*, CSN5 deneddyl 141*, MMP-2 counter-2 -10 and Thrombin cntr 65*.
For COc1cc(/C=C2\SC(c3ccc(C)cc3)=NC2=O)ccc1O the results were TPT1 inhibitor 80*, Rpn11 block active, HNF4A DNA FP 78*, PKA-R2B act -3, PKA-R1A activ -5, CSN deneddyl inh 72*, caTPT1 confirm 98*, RNase T1 counter 101*, CSN5 deneddyl -11, MMP-2 counter-2 0 and Thrombin cntr 50*.
`COc1cccc(/C=N/NC(=O)c2c(C)nc3ccc(Br)cn23)c1O` gave TPT1 inhibitor 31*, Rpn11 block inactive, HNF4A DNA FP 4, PKA-R2B act -15, PKA-R1A activ -5, CSN deneddyl inh 45*, caTPT1 confirm 43*, RNase T1 counter 46*, CSN5 deneddyl 6, MMP-2 counter-2 2 and Thrombin cntr -18.
`CC(=O)c1c(C)[nH]c(C(=O)COC(=O)CN(C)S(=O)(=O)c2ccc(Cl)cc2)c1C` gave TPT1 inhibitor -5, Rpn11 block inactive, HNF4A DNA FP 1, PKA-R2B act -7, PKA-R1A activ 0 and CSN deneddyl inh 1.
Screening CC[n+]1c(/C=C/N(C)c2ccccc2)oc2ccc(F)cc21 returned TPT1 inhibitor 55*, HNF4A DNA FP 60*, PKA-R2B act -3, PKA-R1A activ 1, CSN deneddyl inh 37*, caTPT1 confirm 72*, RNase T1 counter 81*, CSN5 deneddyl 122*, MMP-2 counter-2 -4 and Thrombin cntr 47*.
For N#C/C(=C/c1ccc(N2CCCCCC2)o1)c1ccc(Cl)cc1 the results were TPT1 inhibitor 158*, HNF4A DNA FP 110, PKA-R2B act -18, PKA-R1A activ -4, CSN deneddyl inh 78*, caTPT1 confirm 187*, RNase T1 counter 172*, CSN5 deneddyl 188*, MMP-2 counter-2 -34* and Thrombin cntr 58*.
For COc1cc(/C=C2\SC(=S)N(C(Cc3ccccc3)C(=O)O)C2=O)ccc1O (stereo unspecified) the results were TPT1 inhibitor 33*, Rpn11 block active, HNF4A DNA FP 35*, PKA-R2B act -1, PKA-R1A activ 1, CSN deneddyl inh 36*, caTPT1 confirm 37*, RNase T1 counter 49*, Rpn11 confirm 62*, MMP-2 counter-1 -17, Thrombin inh 79*, CSN5 deneddyl 56*, MMP-2 counter-2 6 and Thrombin cntr 68*.
`N#CCN1CCC(c2cc(-c3ccco3)n[nH]2)CC1` gave TPT1 inhibitor -27.
`CCCC[C@@H]1C=C(C(=O)O)[C@H](c2ccc3c(c2)OCO3)N1S(=O)(=O)c1ccc(C)cc1` gave Rpn11 block inactive, HNF4A DNA FP -3, PKA-R2B act -3, PKA-R1A activ -3 and CSN deneddyl inh 2.
`C=CCN1C=CC(=CC=C(C#N)C#N)C=C1` gave TPT1 inhibitor 137*, HNF4A DNA FP 119, PKA-R2B act -10, PKA-R1A activ 3, CSN deneddyl inh 91*, caTPT1 confirm 158*, RNase T1 counter 155*, CSN5 deneddyl 98*, MMP-2 counter-2 8 and Thrombin cntr 79*.
`COc1ccc(Cn2c(-c3ccc(OC)cc3)nc3c(c(=O)c4ccccc4n3C)c2=O)cc1` gave TPT1 inhibitor -2.
`O=S(=O)(Nc1nc2ccccc2s1)c1cc(F)ccc1F` gave TPT1 inhibitor 0, Rpn11 block inactive, HNF4A DNA FP 3, PKA-R2B act 4, PKA-R1A activ -6 and CSN deneddyl inh 2.

High-throughput results: PubChem BioAssay, several laboratories
